From ChEMBL document CHEMBL4196181, “Flabellipparicine, a Flabelliformide-Apparicine-Type Bisindole Alkaloid from Tabernaemontana divaricata” (J Nat Prod, 2018) come the findings set out here.

For assay [1], the system named is MCF7. The assay is described as follows: Cytotoxicity against human MCF7 cells after 72 hrs by sulforhodamine B assay. The class given is functional, cell-based. To be noted: for pIC50: MCF7, 72 h. In short, it runs like this:
(§1)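 Antiproliferative test on MCF-7 human breast adenocarcinoma and A-549 human lung carcinoma cells. SN38 (7-ethyl-10-hydroxycamptothecin) served as positive control. IC50 is the concentration giving 50% inhibition of cell growth, calculated by a literature procedure.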
A general note: In SRB staining, fixed cells bind dye roughly in proportion to their protein.

For assay [2], the system named is A549. Briefly: Cytotoxicity against human A549 cells after 72 hrs by sulforhodamine B assay. In kind it is functional, cell-based. To be noted: for pIC50: A549, 72 h. In short, it runs like this: as §1

Molecules are shown by their SMILES. pIC50: −log10 of the molar value. Calls of active or inactive are those of the source. The calls are words filed in the database; no cut-off is given here.

The term pIC50 denotes the IC50 on a negative log10 scale, so that one unit is a factor of ten.

Take `CC[C@@H]1CN(C)[C@@H]2Cc3c([nH]c4ccccc34)[C@H](c3ccc4c5c([nH]c4c3)[C@]3(C(=O)OC)C[C@H]4C[C@H](CC)[C@@H]3N(CC5)[C@H]4CC(C)=O)C[C@H]1[C@H]2C(=O)OC`: the pIC50 in assay [1] is 5.89; in assay [2] it was 5.92.

For the molecule `CCc1c2c(nc3ccc(O)cc13)-c1cc3c(c(=O)n1C2)COC(=O)[C@]3(O)CC` [7-ETHYL-10-HYDROXYCAMPTOTHECIN], the negative logarithm of the IC50 (pIC50) in assay [1] is > 10.00; in assay [2], 6.70.

For the molecule `C/C=C1/C[N+]2(C)[C@@H]3Cc4c([nH]c5ccccc45)[C@]2(c2ccc4c5c([nH]c4c2)[C@@H]2C[C@H]4C[C@H](CC)[C@@H]2N(CC5)C4)C[C@H]1[C@H]3C(=O)OC`, the pIC50 is 5.89 in assay [1] and 5.49 in assay [2].

For `C/C=C1/CN2CC[C@@H]1/C(=C\[C@@H]1C[C@@H]3/C(=C\C)CN(C)[C@H](Cc4c1[nH]c1ccccc41)[C@@H]3C(=O)OC)c1[nH]c3ccccc3c1C2`, the pIC50 in assay [1] is 5.89; in assay [2], 5.40.

Take `CC[C@@H]1CN(C)[C@@H]2Cc3c([nH]c4ccccc34)[C@H](c3ccc4c5c([nH]c4c3)[C@]3(C(=O)OC)C[C@H]4C[C@H](CC)[C@@H]3N(CC5)C4)C[C@H]1[C@H]2C(=O)OC`: the values for the pIC50 in assay [1] and in assay [2] were 5.27 and < 5.00, respectively.

As for `CC[C@@H]1CN(C)[C@@H]2Cc3c([nH]c4ccccc34)[C@H](c3ccc4c(c3)N=C3[C@@H]5C[C@H]6C[C@H](CC)[C@@H]5N(CC[C@@]34O)C6)C[C@H]1[C@H]2C(=O)OC`, the values for the pIC50 in assay [1] and in assay [2] were 5.89 and < 5.00, respectively.

For the molecule `C/C=C1/CN2CC[C@@H]1/C(=C\[C@@H]1C[C@@H]3[C@H](CC)CN(C)[C@H](Cc4c1[nH]c1ccccc41)[C@@H]3C(=O)OC)c1[nH]c3ccccc3c1C2`, the negative logarithm of the IC50 (pIC50) in assay [1] is 6.10; in assay [2], 5.09.

With `CCC1C[C@@H]2C[C@@]3(C(=O)OC)C4=Nc5ccccc5[C@@]4(O)CCN([C@@H]13)[C@H]2CC(C)=O` (stereo partly specified), the result in assay [1] and in assay [2] was inactive.

As for `C=C1c2[nH]c3ccccc3c2CN2CC[C@H]1/C(=C\C)C2`, the outcome in assay [1] and in assay [2] was inactive.

As for `C/C=C1/CN2CC[C@@H]1[C@@]1(C[C@H]3C[C@@H]4/C(=C\Cc5c3n1c1ccccc51)C(=O)N(C)C[C@@H]4CC)c1[nH]c3ccccc3c1C2`, the pIC50 in assay [1] is < 5.00; in assay [2], 5.12.

As for `CC[C@H]1[C@@H]2CCN3CC[C@@]4(C(=C2C(=O)OC)Nc2ccccc24)[C@@H]13`, the result in assay [1] and in assay [2] was inactive.

For `C/C=C1/C[N+]2(C)[C@@H]3Cc4c([nH]c5ccccc45)[C@]2(c2ccc4c5c([nH]c4c2)[C@]2(C(=O)OC)C[C@H]4C[C@H](CC)[C@@H]2N(CC5)C4)C[C@H]1[C@H]3C(=O)OC`, the values for the pIC50 in assay [1] and in assay [2] were 5.14 and 5.92, respectively.

`CC[C@H]1CN2CCc3cc(OC)c(OC)cc3[C@@H]2C[C@@H]1C[C@H]1NCCc2c1[nH]c1ccccc21`: the figures for the pIC50 in assay [1] and in assay [2] were 8.70 and 7.05, respectively.
